Experimental data published in ChEMBL document CHEMBL1153551, “Resveratrol modulates phagocytosis of bacteria through an NF-kappaB-dependent gene program” (Antimicrob Agents Chemother, 2008).
Calls of active or inactive are those of the source.

Tests used:
RAW264.7 [1] = experiment: Inhibition of phagocytosis of FITC-conjugated Escherichia coli K12 in mouse RAW264.7 cells using trypan blue staining after 20 mins by flow cytometry; type: functional, cell-based
Outline: (§1)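 Serum-free THP-1 or RAW264.7 cells were treated 1 h with resveratrol, then incubated 0, 20, 40, 60 or 80 min with heat-killed FITC-E. coli at 1:100 cell:bacterium. Outer fluorescence was quenched with 0.2% trypan blue and cells fixed in 1% paraformaldehyde. Internalized fluorescence was read as flow cytometry MFI; mean and SD of triplicates.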

RAW264.7 [2] = experiment: Inhibition of phagocytosis of FITC-conjugated Escherichia coli K12 in mouse RAW264.7 cells using trypan blue staining after 40 mins by flow cytometry; type: functional, cell-based; outline: as §1
RAW264.7 [3] = experiment: Inhibition of phagocytosis of FITC-conjugated Escherichia coli K12 in mouse RAW264.7 cells using trypan blue staining after 60 mins by flow cytometry; type: functional, cell-based; outline: as §1
RAW264.7 [4] = experiment: Inhibition of phagocytosis of FITC-conjugated Escherichia coli K12 in mouse RAW264.7 cells using trypan blue staining after 80 mins by flow cytometry; type: functional, cell-based; outline: as §1
THP-1 [5] = experiment: Inhibition of phagocytosis of FITC-conjugated Escherichia coli K12 in human THP1 cells using trypan blue staining after 20 mins by flow cytometry; type: functional, cell-based; outline: as §1
THP-1 [6] = experiment: Inhibition of phagocytosis of FITC-conjugated Escherichia coli K12 in human THP1 cells using trypan blue staining after 40 mins by flow cytometry; type: functional, cell-based; outline: as §1
THP-1 [7] = experiment: Inhibition of phagocytosis of FITC-conjugated Escherichia coli K12 in human THP1 cells using trypan blue staining after 60 mins by flow cytometry; type: functional, cell-based; outline: as §1
THP-1 [8] = experiment: Inhibition of phagocytosis of FITC-conjugated Escherichia coli K12 in human THP1 cells using trypan blue staining after 80 mins by flow cytometry; type: functional, cell-based; outline: as §1
RAW264.7 [9] = experiment: Inhibition of phagocytosis of FITC-conjugated Escherichia coli K12 in mouse RAW264.7 cells assessed as reduction in ratio of number of bacterial cells to phagocytes using trypan blue staining by flow cytometry; type: functional, cell-based
Outline: (§2)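 THP-1 or RAW264.7 cells received resveratrol for 1 h serum-free, then a range of doses of heat-killed FITC-E. coli or FITC-S. aureus. Trypan blue (0.2%) quenched bound bacteria and 1% paraformaldehyde fixed the cells. Flow cytometry MFI of internalized bacteria was plotted against bacterial dose; triplicates.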

RAW264.7 [10] = experiment: Inhibition of phagocytosis of FITC-conjugated Staphylococcus aureus 209P in mouse RAW264.7 cells assessed as reduction in ratio of number of bacterial cells to phagocytes using trypan blue staining by flow cytometry; type: functional, cell-based; outline: as §2
THP-1 [11] = experiment: Inhibition of phagocytosis of FITC-conjugated Escherichia coli K12 in human THP1 cells assessed as reduction in ratio of number of bacterial cells to phagocytes using trypan blue staining by flow cytometry; type: functional, cell-based; outline: as §2
THP-1 [12] = experiment: Inhibition of phagocytosis of FITC-conjugated Staphylococcus aureus 209P in human THP1 cells assessed as reduction in ratio of number of bacterial cells to phagocytes using trypan blue staining by flow cytometry; type: functional, cell-based; outline: as §2
RAW264.7 [13] = experiment: Inhibition of FSL-1-induced increase in phagocytosis of FITC-conjugated Escherichia coli K12 in mouse RAW264.7 cells using trypan blue staining after 20 mins by flow cytometry; type: functional, cell-based
Outline: (§3)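 THP-1 or RAW264.7 cells (1 × 10⁶/ml) were pretreated 24 h with FSL-1 (0, 1, 10, 100 nM), washed, then given resveratrol (10, 50, 100 μM) for 1 h serum-free. Heat-killed FITC-E. coli (1:10) or FITC-S. aureus (1:100) followed. Surface fluorescence was quenched with 0.2% trypan blue and cells fixed in 1% paraformaldehyde. Flow cytometry mean fluorescence intensity, triplicates.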

RAW264.7 [14] = experiment: Inhibition of FSL-1-induced increase in phagocytosis of FITC-conjugated Staphylococcus aureus 209P in mouse RAW264.7 cells using trypan blue staining after 20 mins by flow cytometry; type: functional, cell-based; outline: as §3
THP-1 [15] = experiment: Inhibition of FSL-1-induced increase in phagocytosis of FITC-conjugated Escherichia coli K12 in human THP1 cells using trypan blue staining after 20 mins by flow cytometry; type: functional, cell-based; outline: as §3
THP-1 [16] = experiment: Inhibition of FSL-1-induced increase in phagocytosis of FITC-conjugated Staphylococcus aureus 209P in human THP1 cells using trypan blue staining after 20 mins by flow cytometry; type: functional, cell-based; outline: as §3
THP-1 [17] = experiment: Inhibition of FSL-1-induced increase in phagocytosis of FITC-conjugated Escherichia coli K12 in human THP1 cells assessed as reduction in number of cells phagocytosing bacteria per cell after 1 hr by CLSM; type: functional, cell-based
Outline: (§4)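 THP-1 cells (1 × 10⁶/ml) were held 24 h with or without 100 nM FSL-1, washed, then given 100 μM resveratrol or 0.1% DMSO for 1 h. Heat-killed FITC-E. coli (1:100) was added for 1 h, cells were stained with concanavalin A, fixed in 3% paraformaldehyde and imaged by confocal microscopy. Readouts: particles per cell among 3,500 cells; % cells with bacteria per field (>100 cells), 25 fields.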

THP-1 [18] = experiment: Inhibition of FSL-1-induced increase in phagocytosis of FITC-conjugated Escherichia coli K12 in human THP1 cells assessed as reduction in number of phagocytosing bacteria to total number of cells after 1 hr by CLSM; type: functional, cell-based; outline: as §4
HEK293 [19] = experiment: Inhibition of FSL1-induced NF-kappaB activation in HEK293 cells expressing TLR2 pretreated for 1 hr before 6 hrs-FSL1 stimulation by luciferase reporter gene assay; type: cell-based; settings: Homo sapiens
Outline: (§5)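 293/TLR2 cells (1 × 10⁵/well) were transfected with 50 ng pNF-κB-Luc, 5 ng pRL-TK and 445 ng pcDNA3. After 24 h they were pretreated 1 h with resveratrol, then stimulated 6 h serum-free with FSL-1 (1, 10, 100 nM) or heat-killed E. coli or S. aureus (1:1, 1:10, 1:100). Dual luciferase readout, triplicates.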

HEK293 [20] = experiment: Inhibition of heat killed Escherichia coli K12-induced NF-kappaB activation in HEK293 cells expressing TLR2 pretreated for 1 hr before 6 hrs heat killed bacterial stimulation by luciferase reporter gene assay; type: cell-based; settings: Homo sapiens; outline: as §5
HEK293 [21] = experiment: Inhibition of heat killed Staphylococcus aureus 209P-induced NF-kappaB activation in HEK293 cells expressing TLR2 pretreated for 1 hr before 6 hrs heat killed bacterial stimulation by luciferase reporter gene assay; type: cell-based; settings: Homo sapiens; outline: as §5
HEK293 [22] = experiment: Inhibition of heat killed Escherichia coli K12-induced nuclear translocation of p65 element of NF-kappaB in HEK293 cells expressing TLR2 at 100 uM pretreated for 1 hr before 6 hrs heat killed bacterial stimulation by immunostaining method; type: cell-based; settings: Homo sapiens
Outline: (§6)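 293/TLR2 cells on poly-L-lysine coverslips were given 100 μM resveratrol or 0.1% DMSO for 1 h, then heat-killed E. coli or S. aureus (1:100) for 6 h. Cells were fixed in methanol at −20°C for 5 min and stained with rabbit anti-p65 pAb (1 μg/ml, 45 min RT), then Alexa 594 anti-rabbit IgG. Nuclear p65 was viewed by confocal microscopy.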

HEK293 [23] = experiment: Inhibition of heat killed Staphylococcus aureus 209P-induced nuclear translocation of p65 element of NF-kappaB in HEK293 cells expressing TLR2 at 100 uM pretreated for 1 hr before 6 hrs heat killed bacterial stimulation by immunostaining method; type: cell-based; settings: Homo sapiens; outline: as §6
RAW264.7 [24] = experiment: Inhibition of heat killed Escherichia coli K12-induced TNF alpha production in mouse RAW264.7 cells at 1 to 100 uM after 6 hrs by ELISA; type: functional, cell-based
Outline: (§7)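 THP-1 or RAW264.7 cells (1 × 10⁶/well, 16 h) were washed and pretreated 1 h with resveratrol. Serum-free stimulation with heat-killed E. coli or S. aureus at 1:100 followed for 0, 2, 4 or 6 h. TNF-α in supernatants (400 × g spin) was measured by ELISA: human kit for THP-1, mouse kit for RAW264.7. Triplicates.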

THP-1 [25] = experiment: Inhibition of heat killed Escherichia coli K12-induced TNF alpha production in human THP1 cells at 1 to 100 uM after 6 hrs by ELISA; type: functional, cell-based; outline: as §7
RAW264.7 [26] = experiment: Inhibition of heat killed Staphylococcus aureus 209P-induced TNF alpha production in mouse RAW264.7 cells at 1 to 100 uM after 6 hrs by ELISA; type: functional, cell-based; outline: as §7
THP-1 [27] = experiment: Inhibition of heat killed Staphylococcus aureus 209P-induced TNF alpha production in human THP1 cells at 1 to 100 uM after 6 hrs by ELISA; type: functional, cell-based; outline: as §7
THP-1 [28] = experiment: Inhibition of FSL1-induced upregulation of MSR1 mRNA expression in human THP1 cells at 100 uM after 1 hr by RT-PCR; type: functional, cell-based
Outline: (§8)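 Serum-free THP-1 cells primed 24 h with 100 nM FSL-1 were given 100 μM resveratrol or 0.1% DMSO for 1 h. Total RNA from 5 × 10⁶ cells was reverse-transcribed with oligo(dT) and PCR-amplified for MSR1, CD36, DC-SIGN and Dectin-1 (30 cycles) with β-actin as reference (25 cycles). Products were resolved on 3% agarose with ethidium bromide.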

THP-1 [29] = experiment: Inhibition of FSL1-induced upregulation of CD36 mRNA expression in human THP1 cells at 100 uM after 1 hr by RT-PCR; type: functional, cell-based; outline: as §8
THP-1 [30] = experiment: Inhibition of FSL1-induced upregulation of DC-SIGN mRNA expression in human THP1 cells at 100 uM after 1 hr by RT-PCR; type: functional, cell-based; outline: as §8
THP-1 [31] = experiment: Inhibition of FSL1-induced upregulation of dectin-1 mRNA expression in human THP1 cells at 100 uM after 1 hr by RT-PCR; type: functional, cell-based; outline: as §8
HEK293 [32] = experiment: Inhibition of DC-SIGN expression in HEK293 cells expressing DC-SIGN at 100 uM by Western blot analysis; type: functional, cell-based; settings: Homo sapiens
Outline: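 293/DC-SIGN cells (1 × 10⁷ per 10-cm dish, DMEM complete medium, 16 h) were washed and exposed to 100 μM resveratrol for 0, 30, 60, 90 or 120 min. Lysates in SDS sample buffer with protease inhibitors were boiled and run on 10% SDS-PAGE, then blotted to nitrocellulose. Probes were anti-DC-SIGN or anti-β-actin mAb (4°C overnight), then HRP anti-mouse IgG.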

HEK293 [33] = experiment: Inhibition of phagocytosis of heat killed FITC-conjugated Escherichia coli K12 in HEK293 at 100 uM by after 1 hr; type: functional, cell-based; settings: Homo sapiens
Outline: (§9)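 293/DC-SIGN cells (5 × 10⁵/ml) were plated the day before, washed and treated 1 h with resveratrol. Heat-killed FITC-E. coli or S. aureus were added for 1 h at various cell:bacterium ratios. Trypan blue (0.2%) quenched surface fluorescence and 1% paraformaldehyde fixed the cells. Flow cytometry MFI, triplicates.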

HEK293 [34] = experiment: Inhibition of phagocytosis of heat killed FITC-conjugated Staphylococcus aureus 209P in HEK293 at 100 uM after 1 hr; type: functional, cell-based; settings: Homo sapiens; outline: as §9
RAW264.7 [35] = experiment: Inhibition of phagocytosis of FITC-conjugated Staphylococcus aureus 209P in mouse RAW264.7 cells using trypan blue staining after 20 mins by flow cytometry; type: functional, cell-based
RAW264.7 [36] = experiment: Inhibition of phagocytosis of FITC-conjugated Staphylococcus aureus 209P in mouse RAW264.7 cells using trypan blue staining after 40 mins by flow cytometry; type: functional, cell-based
RAW264.7 [37] = experiment: Inhibition of phagocytosis of FITC-conjugated Staphylococcus aureus 209P in mouse RAW264.7 cells using trypan blue staining after 60 mins by flow cytometry; type: functional, cell-based
RAW264.7 [38] = experiment: Inhibition of phagocytosis of FITC-conjugated Staphylococcus aureus 209P in mouse RAW264.7 cells using trypan blue staining after 80 mins by flow cytometry; type: functional, cell-based
THP-1 [39] = experiment: Inhibition of phagocytosis of FITC-conjugated Staphylococcus aureus 209P in human THP1 cells using trypan blue staining after 20 mins by flow cytometry; type: functional, cell-based
THP-1 [40] = experiment: Inhibition of phagocytosis of FITC-conjugated Staphylococcus aureus 209P in human THP1 cells using trypan blue staining after 40 mins by flow cytometry; type: functional, cell-based
THP-1 [41] = experiment: Inhibition of phagocytosis of FITC-conjugated Staphylococcus aureus 209P in human THP1 cells using trypan blue staining after 60 mins by flow cytometry; type: functional, cell-based
THP-1 [42] = experiment: Inhibition of phagocytosis of FITC-conjugated Staphylococcus aureus 209P in human THP1 cells using trypan blue staining after 80 mins by flow cytometry; type: functional, cell-based

Measured: Activity

Oc1ccc(/C=C/c2cc(O)cc(O)c2)cc1
active: RAW264.7 [1] Dose-dependent effect | RAW264.7 [2] Dose-dependent effect | RAW264.7 [3] Dose-dependent effect | RAW264.7 [4] Dose-dependent effect | THP-1 [5] Dose-dependent effect | THP-1 [6] Dose-dependent effect | THP-1 [7] Dose-dependent effect | THP-1 [8] Dose-dependent effect | RAW264.7 [9] | RAW264.7 [10] | THP-1 [11] | THP-1 [12] | RAW264.7 [13] Dose-dependent effect | RAW264.7 [14] Dose-dependent effect | THP-1 [15] Dose-dependent effect | THP-1 [16] Dose-dependent effect | THP-1 [17] | THP-1 [18] | HEK293 [19] Dose-dependent effect | HEK293 [20] | HEK293 [21] | HEK293 [22] | HEK293 [23] | RAW264.7 [24] | THP-1 [25] | RAW264.7 [26] | THP-1 [27] | THP-1 [28] | THP-1 [29] | THP-1 [30] | THP-1 [31] | HEK293 [32] | HEK293 [33] Dose-dependent effect | HEK293 [34] Dose-dependent effect | RAW264.7 [35] Dose-dependent effect | RAW264.7 [36] Dose-dependent effect | RAW264.7 [37] Dose-dependent effect | RAW264.7 [38] Dose-dependent effect | THP-1 [39] Dose-dependent effect | THP-1 [40] Dose-dependent effect | THP-1 [41] Dose-dependent effect | THP-1 [42] Dose-dependent effect
